The text below walks through data of ChEMBL document CHEMBL1143976, “Synthesis of fluorine substituted pyrazolopyrimidines as potential leads for the development of PET-imaging agents for the GABAA receptors” (Bioorg Med Chem, 2008).

Data set [1] can be described thus: Distribution coefficient, log D by alkyl amide reversed phase method. It is filed as physicochemical. The note with it: octanol/water; read-out: Log D. Put shortly:
(§1)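 HPLC logD per European guideline; line 4 on Multisorb RP18-7 C-18 column, line 5 on Supelcosil ABZ+Plus alkyl amide column (both 250 × 4 mm). Solvent A 5% acetonitrile/20 mM ammonium acetate held 0–5 min, then solvent B 80% acetonitrile/20 mM ammonium acetate to 40, 50 or 65 min; 1 mL/min; UV detection. SD reported.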

Data set [2] is described as follows: Distribution coefficient, log D by C-18 reversed phase method. It is filed as physicochemical. The note with it: octanol/water; read-out: Log D. The gist of the method:
as §1

A short description of data set [3]: Displacement of [3H]flunitrazepam from GABAA receptor in Sprague-Dawley rat cerebellar membrane. Also on record: species or system Cerebellum. The gist of the method:
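Cerebella from adult female Sprague–Dawley rats (8–10 weeks) homogenised in ice-cold 50 mM Tris-HCl pH 7.4; 20,000g membrane pellet washed repeatedly. Incubated with N-methyl-[3H]flunitrazepam (~0.3 nM final) at 21 °C for 60 min; nonspecific binding defined with zolpidem. Filtered onto PEI-presoaked GF/B, scintillation counted. IC50 by nonlinear regression from 10–12 concentrations in triplicate; ≥3 independent experiments, mean ± SD.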

Turning to `CC(=O)N(C)c1cccc(-c2ccnc3c(C(=O)c4cccs4)cnn23)c1` [INDIPLON], the chromatographic logD was 2.23 in data set [1] and 2.26 in data set [2]. Further, the IC50 (usually the concentration that inhibits the measured activity by half) in data set [3] was 3.29 nM.
For the compound `CCC(=O)N(CCCF)c1cccc(-c2ccnc3c(C(=O)c4cccs4)cnn23)c1`, the IC50 in data set [3] is 5.26 nM.
On to `CC(=O)N(CCCCF)c1cccc(-c2ccnc3c(C(=O)c4cccs4)cnn23)c1`, for which, in data set [2], the chromatographic logD amounted to 2.48. Moreover, the IC50 in data set [3] was found to be 5.98 nM.
As for `CC(=O)N(CCCF)c1cccc(-c2ccnc3c(C(=O)c4cccs4)cnn23)c1`, the values for the chromatographic logD in data set [1] and in data set [2] were 2.38 and 2.35, respectively. The same compound registered an IC50 in data set [3] of 2.78 nM.
On the same counts, the results for `CC(=O)N(C)c1cccc(-c2ccnc3c(C(=O)c4ccc(F)cc4)cnn23)c1` are 2.38, 2.34 and 53.3 nM.
Consider `CC(=O)N(CCF)c1cccc(-c2ccnc3c(C(=O)c4cccs4)cnn23)c1`, for which, in data set [2], the chromatographic logD was 2.62. In data set [3], this compound yielded an IC50 of 5.71 nM.
Consider `CN(C(=O)c1ccc(F)cc1)c1cccc(-c2ccnc3c(C(=O)c4cccs4)cnn23)c1`, for which the chromatographic logD came out at 2.63 in data set [1] and 2.64 in data set [2]. In data set [3], this compound had an IC50 of 14.1 nM.
Take `CN(C(=O)c1ccc([N+](=O)[O-])cc1)c1cccc(-c2ccnc3c(C(=O)c4cccs4)cnn23)c1`: the chromatographic logD in data set [1] turned out to be 2.64; in data set [2], 2.51. In data set [3], this compound returned an IC50 of 15.9 nM.
Regarding `CC(C)C(=O)N(CCCF)c1cccc(-c2ccnc3c(C(=O)c4cccs4)cnn23)c1`, the chromatographic logD in data set [1] was found to be 2.68; in data set [2] it was 2.55. This compound also gave an IC50 in data set [3] of 37.7 nM.
`CN(CCF)c1cccc(-c2ccnc3c(C(=O)c4cccs4)cnn23)c1`: the chromatographic logD in data set [1] was determined as 2.69; in data set [2], 2.66. The IC50 in data set [3] was found to be 17.8 nM.
